Assay results: paper PMC3689924 (Pharmacology, 2012)
Several values for one entry are separate records, joined by “and”; a condition that tells them apart may be missing. Identical values can stand only once. Entries after “also recorded” stand apart in the source; their conditions may differ. Like-named read-outs stand apart in the source and are kept apart here.

Key:
[1] = tested on: Pgp; conditions: at low concentrations; cited from earlier work
[2] = tested on: Pgp; conditions: 2 mg/kg dose; cited from earlier work
[3] = Safety and tolerability of single i.v. doses of TQD in healthy volunteers; format: in vivo, human
Method in brief: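 15 healthy males were given single i.v. infusions at 4, 6 or 8 mg/kg and kept on the ward under continuous observation until 24 h after infusion end. Blood pressure, heart rate and ECG were recorded repeatedly over the first 24 h. Monitoring included clinical chemistry, coagulation, haematology and adverse events. Physical examination, vital signs, AE check, and blood and urine analysis were repeated within one week.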

[4] = tested on: breast cancer resistance protein (BCRP); conditions: at low concentrations; cited from earlier work
[5] = format: in vivo, human; conditions: for t½: terminal elimination
Method in brief: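 Healthy males (n=5 per dose group). Vehicle stock of 20% ethanol/80% propylene glycol, diluted to 0.6 mg/ml in 5% dextrose, infused i.v. at 375 ml/h to target dose. Heparinised blood taken pre-dose, at 25/50/75% and end of infusion, then to 1440 min. Plasma methanol-precipitated, C18 HPLC-MS, calibration 0.005–5 μg/ml, LLOQ 5 ng/ml. Cmax observed; AUC0-n, Vss, CL, t½ calculated.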

[6] = format: in vitro ADME, human; conditions: for TQD concentration in plasma after storage: mean±SD of four determinations
Method in brief: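 Plasma was spiked at 0.1, 0.5 and 2.0 μg/ml and split into 16 aliquots per level. Four aliquots were analysed by HPLC at once as the baseline. The rest were stored 24 h, 1 month or 3 months at RT, 4°C, −20°C or −80°C, then quantified. Results are given as mean of four determinations and percent of baseline; stability criterion was 95%.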

[7] = tested on: Pgp at the human BBB; conditions: cited from earlier work
[8] = single i.v. doses up to 8 mg/kg BW
[9] = 4 mg/kg BW i.v. infusion, individual subjects 1-5
[10] = 6 mg/kg BW i.v. infusion, individual subjects 6-10
[11] = 8 mg/kg BW i.v. infusion, individual subjects 11-15

Vss [5, 9]: 530 L and 571 L and 384 L and 445 L
tmax [5, 9]: 1.38 h and 1.45 h and 1.55 h and 1.40 h
t½ [5, 9]: 33 h and 55 h and 30 h and 31 h
tmax [5, 10]: 2.45 h and 1.83 h and 2.23 h
t½ [5, 10]: 34 h and 26 h and 33 h and 16 h and 35 h
Vss [5, 11]: 521 L and 667 L and 380 L and 616 L
tmax [5, 11]: 2.42 h and 2.28 h and 2.70 h and 2.26 h
t½ [5, 11]: 21 h and 25 h and 30 h and 14 h
dose dependency of plasma exposure AUC0-n ([5]; dose range from 2 to 8 mg/kg i.v.): largely increase linearly
percent of baseline ([6]; 0.1 μg/ml, 4°C, 1 month): 7.2%
TQD concentration in plasma after storage ([6]; 0.1 μg/ml, 4°C, 1 month): 0.007 ± 0.001 µg/mL
percent of baseline ([6]; 0.1 μg/ml, 4°C, 3 months): 3.1%
TQD concentration in plasma after storage ([6]; 0.1 μg/ml, 4°C, 3 months): 0.003 ± 0.000 µg/mL
percent of baseline ([6]; 0.1 μg/ml, 4°C, 24 h): 99%
TQD concentration in plasma after storage ([6]; 0.1 μg/ml, 4°C, 24 h): 0.099 ± 0.003 µg/mL
percent of baseline ([6]; 0.1 μg/ml, RT, 1 month): 8.6%
TQD concentration in plasma after storage ([6]; 0.1 μg/ml, RT, 1 month): 0.008 ± 0.000 µg/mL
percent of baseline ([6]; 0.1 μg/ml, RT, 3 months): 3.0%
TQD concentration in plasma after storage ([6]; 0.1 μg/ml, RT, 3 months): 0.003 ± 0.000 µg/mL
percent of baseline ([6]; 0.1 μg/ml, RT, 24 h): 100%
TQD concentration in plasma after storage ([6]; 0.1 μg/ml, RT, 24 h): 0.10 ± 0.004 µg/mL
percent of baseline ([6]; 0.1 μg/ml, −20°C, 1 month): 73.9%
TQD concentration in plasma after storage ([6]; 0.1 μg/ml, −20°C, 1 month): 0.073 ± 0.005 µg/mL
percent of baseline ([6]; 0.1 μg/ml, −20°C, 3 months): 40.8%
TQD concentration in plasma after storage ([6]; 0.1 μg/ml, −20°C, 3 months): 0.041 ± 0.004 µg/mL
percent of baseline ([6]; 0.1 μg/ml, −20°C, 24 h): 100%
TQD concentration in plasma after storage ([6]; 0.1 μg/ml, −20°C, 24 h): 0.10 ± 0.002 µg/mL
percent of baseline ([6]; 0.1 μg/ml, −80°C, 1 month): 78.1%
TQD concentration in plasma after storage ([6]; 0.1 μg/ml, −80°C, 1 month): 0.078 ± 0.006 µg/mL
percent of baseline ([6]; 0.1 μg/ml, −80°C, 3 months): 69.1%
TQD concentration in plasma after storage ([6]; 0.1 μg/ml, −80°C, 3 months): 0.069 ± 0.005 µg/mL
percent of baseline ([6]; 0.1 μg/ml, −80°C, 24 h): 98%
TQD concentration in plasma after storage ([6]; 0.1 μg/ml, −80°C, 24 h): 0.098 ± 0.003 µg/mL
percent of baseline ([6]; 0.5 μg/ml, 4°C, 1 month): 11.2%
TQD concentration in plasma after storage ([6]; 0.5 μg/ml, 4°C, 1 month): 0.056 ± 0.003 µg/mL
percent of baseline ([6]; 0.5 μg/ml, 4°C, 3 months): 3.4%
TQD concentration in plasma after storage ([6]; 0.5 μg/ml, 4°C, 3 months): 0.017 ± 0.001 µg/mL
percent of baseline ([6]; 0.5 μg/ml, 4°C, 24 h): 102%
TQD concentration in plasma after storage ([6]; 0.5 μg/ml, 4°C, 24 h): 0.51 ± 0.023 µg/mL
percent of baseline ([6]; 0.5 μg/ml, RT, 3 months): 1.7%
TQD concentration in plasma after storage ([6]; 0.5 μg/ml, RT, 3 months): 0.008 ± 0.001 µg/mL
percent of baseline ([6]; 0.5 μg/ml, RT, 24 h): 98%
TQD concentration in plasma after storage ([6]; 0.5 μg/ml, RT, 24 h): 0.49 ± 0.033 µg/mL
percent of baseline ([6]; 0.5 μg/ml, −20°C, 1 month): 77.6%
TQD concentration in plasma after storage ([6]; 0.5 μg/ml, −20°C, 1 month): 0.38 ± 0.021 µg/mL
percent of baseline ([6]; 0.5 μg/ml, −20°C, 3 months): 36.4%
TQD concentration in plasma after storage ([6]; 0.5 μg/ml, −20°C, 3 months): 0.18 ± 0.014 µg/mL
percent of baseline ([6]; 0.5 μg/ml, −20°C, 24 h): 99%
TQD concentration in plasma after storage ([6]; 0.5 μg/ml, −20°C, 24 h): 0.49 ± 0.014 µg/mL
percent of baseline ([6]; 0.5 μg/ml, −80°C, 1 month): 82.3%
TQD concentration in plasma after storage ([6]; 0.5 μg/ml, −80°C, 1 month): 0.41 ± 0.030 µg/mL
percent of baseline ([6]; 0.5 μg/ml, −80°C, 3 months): 53.9%
TQD concentration in plasma after storage ([6]; 0.5 μg/ml, −80°C, 3 months): 0.27 ± 0.023 µg/mL
percent of baseline ([6]; 0.5 μg/ml, −80°C, 24 h): 100%
TQD concentration in plasma after storage ([6]; 0.5 μg/ml, −80°C, 24 h): 0.50 ± 0.025 µg/mL
percent of baseline ([6]; 2.0 μg/ml, 4°C, 1 month): 9.5%
TQD concentration in plasma after storage ([6]; 2.0 μg/ml, 4°C, 1 month): 0.19 ± 0.004 µg/mL
percent of baseline ([6]; 2.0 μg/ml, 4°C, 3 months): 5.6%
TQD concentration in plasma after storage ([6]; 2.0 μg/ml, 4°C, 3 months): 0.11 ± 0.006 µg/mL
percent of baseline ([6]; 2.0 μg/ml, 4°C, 24 h): 98.5%
TQD concentration in plasma after storage ([6]; 2.0 μg/ml, 4°C, 24 h): 1.97 ± 0.050 µg/mL
percent of baseline ([6]; 2.0 μg/ml, RT, 1 month): 9.1%
TQD concentration in plasma after storage ([6]; 2.0 μg/ml, RT, 1 month): 0.18 ± 0.003 µg/mL
percent of baseline ([6]; 2.0 μg/ml, RT, 3 months): 2.8%
TQD concentration in plasma after storage ([6]; 2.0 μg/ml, RT, 3 months): 0.054 ± 0.004 µg/mL
percent of baseline ([6]; 2.0 μg/ml, RT, 24 h): 101%
TQD concentration in plasma after storage ([6]; 2.0 μg/ml, RT, 24 h): 2.02 ± 0.081 µg/mL
percent of baseline ([6]; 2.0 μg/ml, −20°C, 1 month): 75.8%
TQD concentration in plasma after storage ([6]; 2.0 μg/ml, −20°C, 1 month): 1.51 ± 0.065 µg/mL
percent of baseline ([6]; 2.0 μg/ml, −20°C, 3 months): 48.3%
TQD concentration in plasma after storage ([6]; 2.0 μg/ml, −20°C, 3 months): 0.97 ± 0.084 µg/mL
percent of baseline ([6]; 2.0 μg/ml, −20°C, 24 h): 99%
TQD concentration in plasma after storage ([6]; 2.0 μg/ml, −20°C, 24 h): 1.98 ± 0.075 µg/mL
percent of baseline ([6]; 2.0 μg/ml, −80°C, 1 month): 80.6%
TQD concentration in plasma after storage ([6]; 2.0 μg/ml, −80°C, 1 month): 1.62 ± 0.068 µg/mL
percent of baseline ([6]; 2.0 μg/ml, −80°C, 3 months): 61.5%
TQD concentration in plasma after storage ([6]; 2.0 μg/ml, −80°C, 3 months): 1.23 ± 0.056 µg/mL
percent of baseline ([6]; 2.0 μg/ml, −80°C, 24 h): 100.5%
TQD concentration in plasma after storage ([6]; 2.0 μg/ml, −80°C, 24 h): 2.01 ± 0.064 µg/mL
concentration dependency of degradation rate in plasma ([6]; 0.1, 0.5 and 2.0 μg/ml): No concentration dependency
stability in plasma on storage longer than 24 h ([6]; 1 month, 3 months, even at −80°C): pronounced degradation
stability in plasma (criterion 95%) ([6]; 24 h at RT, 4°C, −20°C and −80°C): stable
concentration remaining relative to original values ([6]; one month at −20°C): 74-78%
concentration remaining relative to original values ([6]; one month at −80°C): 78-82%
concentration remaining relative to original concentration ([6]; one month of storage at RT or at 4°C): approximately 10%
Structure (SMILES): COc1cc2c(cc1OC)CN(CCc1ccc(NC(=O)c3cc(OC)c(OC)cc3NC(=O)c3cnc4ccccc4c3)cc1)CC2 [TQD, tariquidar]
transport by Pgp [1]: transported
inhibition of Pgp-mediated rhodamine 123 efflux from CD56-positive lymphocytes [2]: fully inhibit
cases of metallic taste in the mouth ([3]; 15 subjects, 4-8 mg/kg i.v.): five cases
heart rate, blood pressure and ECG ([3]; during and after TQD administration): did not significantly change
dose limiting toxicities ([3]; single i.v. doses 4, 6, 8 mg/kg): No dose limiting toxicities
serious or severe AEs [3, 8]: no serious or severe AEs
tolerability [3, 8]: generally well tolerated
blood chemistries, complete blood count and coagulation ([3]; whole study period): No subject had any significant change
transport by breast cancer resistance protein (BCRP) [4]: transported
CL [5, 9]: 11.29 L/h and 7.39 L/h and 9.22 L/h and 10.11 L/h
CL [5, 10]: 13.99 L/h and 15.15 L/h and 13.53 L/h and 11.35 L/h
Vss [5, 10]: 645 L and 509 L and 680 L and 312 L and 559 L
CL [5, 11]: 15.41 L/h and 16.21 L/h and 20.85 L/h and 22.15 L/h
Cmax ([5]; 8 mg/kg BW i.v. infusion, individual subjects 11-15, plasma): 1.92 mg/L and 1.05 mg/L and 1.87 mg/L and 1.66 mg/L
concentration of possible metabolites in plasma samples ([5]; all plasma samples, 4-8 mg/kg i.v.): below the detection limit; also recorded: could not detect any metabolites
increase in (R)-[11C]verapamil brain distribution ([7]; 8 mg/kg TQD dose, healthy subjects, PET): 3 fold
inhibition of Pgp at the human BBB ([7]; 8 mg/kg TQD dose, plateau in concentration-response curve): complete inhibition
EC50 ([7]; read-out: half-maximum effect concentration (EC50) for functional inhibition of Pgp at the human BBB): 669 nM
